Experimental data gathered from unrelated publications.
Compare with care: the assays were run in different laboratories.
BRAF: Serine/threonine-protein kinase B-raf (BRAF, Homo sapiens, UniProt P15056)
BRAF V600E: Serine/threonine-protein kinase B-raf (BRAF, Homo sapiens, UniProt P15056, V600E)

Structure (SMILES)	target	test	setting	remaining binding [%]
O=C(NCCCN1CCOCC1)c1ccc(Nc2nccc(-c3cc4ccccc4s3)n2)cc1	BRAF	binding, competition with immobilised ligand	1 µM	77
C=CC(=O)N1CCC(C(=O)NCC(=O)N2CCN(c3nc(-c4cnc(N)nc4C(F)F)nc(N4CCOCC4)n3)CC2)CC1	BRAF	binding, competition with immobilised ligand	1 µM	92
Cc1nccc(COC(=O)N2C[C@@H]3[C@@H](CNC(=O)c4ccc5[nH]nnc5c4)[C@@H]3C2)n1	BRAF V600E	cell-free assay, competition with immobilised ligand	1 µM	100
CC(C)(C)c1ccc(-c2nc(CBr)nn2-c2cccc(O)c2)cc1	BRAF	cell-free assay, competition with immobilised ligand	10 µM	77
N[C@H]1CCN(c2nccc(-c3cnn4ncccc34)n2)C1	BRAF	binding	1 µM	84
COc1cc(-c2cn(C3CCc4ccccc4N(CC(F)(F)F)C3=O)nn2)ccc1-n1ccc(C)n1 (stereo not drawn)	BRAF	cell-free assay, competition with immobilised ligand	1 µM	100
O=C(c1ccc(Nc2ncc(Cl)c(-c3ccc(Cl)s3)n2)cc1)N1CCC(N2CCCC2)CC1	BRAF V600E	binding, competition with immobilised ligand	1 µM	37
CNC(=O)[C@@H]1CC[C@@H](n2c(-c3ccc4cnccc4c3)nc3ccc(C(=O)NCc4cccc(C(N)=O)c4)cc32)C1	BRAF V600E	binding, competition with immobilised ligand	1 µM	100
Cc1cnc(Nc2ccc(C(=O)N3CCC(N4CCCC4)CC3)cc2)nc1-c1cc2ccccc2s1	BRAF	binding, competition with immobilised ligand	1 µM	46
COc1ccnn2ncc(-c3ccnc(N(C)C)n3)c12	BRAF	binding	1 µM	48
CCN1CCN(Cc2ccc(C(=O)Nc3ccc(C)c(Oc4ccc5c(c4)CC(=O)N5)c3)cc2C(F)(F)F)CC1	BRAF	binding, competition with immobilised ligand	1 µM	64
CN([C@@H]1CCc2c(CC(=O)O)c3cc(S(C)(=O)=O)ccc3n2C1)S(=O)(=O)c1ccc(F)cc1	BRAF	cell-free assay, competition with immobilised ligand	1 µM	98
Nc1ncc2c(n1)-c1c([nH]c3ccc(C#CC4CC4)cc13)CCCC2	BRAF V600E	binding, competition with immobilised ligand	1 µM	88
CN(CCCC(F)(F)F)c1nccc(-c2cnn3ncccc23)n1	BRAF	binding	1 µM	100
O=C(c1ccc(Nc2ncc(Cl)c(-c3cc4ccccc4s3)n2)cc1)N1CCC(N2CCCC2)CC1	BRAF	binding, competition with immobilised ligand	1 µM	64
CN1CCN(c2ccc(Nc3nccc(-c4cccc([N+](=O)[O-])c4)n3)cc2C(F)(F)F)CC1	BRAF V600E	binding	10 µM	3.8
F[C@@H]1CCN(c2nccc(-c3cnn4ncccc34)n2)C1	BRAF V600E	binding	1 µM	100
c1cncc(-c2cccc(Nc3nccc(NC4CCCCC4)n3)c2)c1	BRAF V600E	binding, competition with immobilised ligand	10 µM	52

Structure (SMILES)	target	test	setting	remaining binding [%]
COc1cnc(Nc2cccc(S(N)(=O)=O)c2)nc1N1CCN(c2ccccc2)C(=O)C1	BRAF	binding, competition with immobilised ligand	1 µM	87
O=C(NCCCN1CCOCC1)c1ccc(Nc2ncc(Cl)c(-c3ccc(Cl)s3)n2)cc1	BRAF V600E	binding, competition with immobilised ligand	1 µM	92
O=C(Nc1c[nH]nc1C(=O)NC1CCNCC1)c1cc(F)cc(F)c1	BRAF	binding, competition with immobilised ligand	1 µM	100
CS(=O)(=O)N1CCCC(NC(=O)[C@H](CCC2CCCCC2)NC(=O)c2ccc(CNc3ncnc4c3nnn4-c3ccccc3)cc2)C1 (stereo partly drawn)	BRAF	cell-free assay, competition with immobilised ligand	0.1 µM	81
CN(C)c1nccc(-c2cnn3ncccc23)n1	BRAF V600E	binding	1 µM	69
Cc1c(NC(=O)c2cc(C(N)=O)nc3cc(F)ccc23)c(C(F)(F)F)nn1Cc1ccc(C#N)cc1	BRAF V600E	cell-free assay, competition with immobilised ligand	1 µM	90
O=C(NCC1CCOCC1)c1n[nH]cc1NC(=O)c1c(F)cccc1F	BRAF V600E	binding, competition with immobilised ligand	1 µM	100
NS(=O)(=O)c1cc(NC(=O)Cc2ccccc2)ccc1Oc1cccc(Cl)c1	BRAF	cell-free assay, competition with immobilised ligand	1 µM	96
COc1ncc2cc3ccccc3nc2c1C#N	BRAF V600E	cell-free assay, competition with immobilised ligand	5 µM	100
O=C(c1ccc(Nc2nccc(-c3cc4ccccc4s3)n2)cc1)N1CCC(N2CCCC2)CC1	BRAF V600E	binding, competition with immobilised ligand	1 µM	21
C[C@@H]1CCN(c2nccc(-c3cnn4ncccc34)n2)C1	BRAF	binding	1 µM	75
C[C@@H](c1ccc(-n2cnc3c(N)ncnc32)cc1)N1CCc2nn(C)c(Cc3ccccc3)c2C1=O	BRAF	binding, competition with immobilised ligand	0.1 µM	100
C[C@@H]1CN(c2ccc3ncc(-c4ccc5[nH]nc(C6CC6)c5c4)n3n2)C[C@H](C)O1	BRAF	binding, competition with immobilised ligand	0.5 µM	100
CCC(=N\O)/C(C)=C/c1ccc(F)cc1	BRAF V600E	cell-free assay, competition with immobilised ligand	1 µM	77
c1cnn2ncc(-c3ccnc(N4CCC45COC5)n3)c2c1	BRAF V600E	binding	1 µM	63
Cc1nc(Cc2cccc(C(F)(F)F)c2)sc1-c1ccc(C(N)=O)nc1	BRAF V600E	cell-free assay, competition with immobilised ligand	1 µM	100
CN(C)c1nccc(-c2cnc3ncccn23)n1	BRAF	binding	1 µM	89
N#Cc1ccccc1CSc1nnc2c(n1)[nH]c1ccccc12	BRAF	binding, competition with immobilised ligand	10 µM	94
